In ChEMBL document CHEMBL1629596, “Antileishmanial activity of 1,3,4-thiadiazolium-2-aminide in mice infected with Leishmania amazonensis” (Antimicrob Agents Chemother, 2009):
Calls of active or inactive are those of the source. No cut-off for these calls is given here.

Assays:
Mus musculus [1] = assay: Toxicity in CBA/J mouse assessed as change in alanine aminotransferase level at 24 mg/kg/day, sc administered 5 doses a week for 4 weeks (reference value: 52 +/- 6.2 U/ml); format: organism-based; set-up: route subcutaneous; settings: in vivo, 672 h
Mus musculus [2] = assay: Toxicity in CBA/J mouse assessed as change in lymphocytes count at 24 mg/kg/day, sc administered 5 doses a week for 4 weeks (reference value: 75%); format: organism-based; set-up: route subcutaneous; settings: in vivo, 672 h
Outline: (§1)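 Uninfected mice dosed subcutaneously in DMSO/PBS, 5 doses/week; tail blood taken at week 4 of treatment. Total leukocytes counted in Neubauer chamber; lymphocyte, monocyte and neutrophil values given as percentages.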

Mus musculus [3] = assay: Toxicity in CBA/J mouse assessed as change in body weight at 24 mg/kg/day, sc administered 5 doses a week for 4 weeks (reference value: 25 g); format: organism-based; set-up: route subcutaneous; settings: in vivo, 672 h
Leishmania amazonensis [4] = assay: Antileishmanial activity against Leishmania amazonensis infected in macrophages assessed as nitric oxide release; format: functional, organism-based
Mus musculus [5] = assay: Toxicity in CBA/J mouse assessed as change in monocytes count at 24 mg/kg/day, sc administered 5 doses a week for 4 weeks (reference value: 5%); format: organism-based; set-up: route subcutaneous; settings: in vivo, 672 h; outline: as §1
Leishmania amazonensis [6] = assay: Antileishmanial activity against Leishmania amazonensis infected in CBA/J mouse assessed as reduction of lesion size at 24 mg/kg/day, sc administered 4 weeks after infection 5 dose in a week for 4 weeks measured after 12 weeks; format: functional, organism-based
Outline: (§2)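 Infected footpad thickness measured as lesion size, followed to week 12 postinfection. Subcutaneous dosing in DMSO/PBS vehicle began 27 days after infection, 5 doses a week for 4 weeks; controls received vehicle alone. Groups of seven mice, mean ± SEM.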

Mus musculus [7] = assay: Toxicity in CBA/J mouse assessed as change in aspartate aminotransferase level at 24 mg/kg/day, sc administered 5 doses a week for 4 weeks (reference value: 51 +/- 6.8 U/ml); format: organism-based; set-up: route subcutaneous; settings: in vivo, 672 h
Mus musculus [8] = assay: Toxicity in CBA/J mouse assessed as change in white blood cell count at 24 mg/kg/day, sc administered 5 doses a week for 4 weeks (reference value: 14 x 10^3 ul); format: organism-based; set-up: route subcutaneous; settings: in vivo, 672 h; outline: as §1
Leishmania amazonensis [9] = assay: Antileishmanial activity against Leishmania amazonensis infected in CBA/J mouse assessed as reduction of parasite loads in spleen at 24 mg/kg/day, sc administered 4 weeks after infection 5 dose in a week for 4 weeks measured after 12 weeks; format: functional, organism-based
Outline: (§3)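 Week 12 postinfection (4 weeks after last dose): popliteal lymph nodes and spleens removed aseptically, weighed, homogenized in Schneider's medium + 10% FCS; eight 1:10 serial dilutions in triplicate, incubated at 26°C, read by inverted microscope; titer = last dilution with at least one parasite. Seven animals; subcutaneous dosing in DMSO/PBS, 5 doses/week for 4 weeks.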

Leishmania amazonensis [10] = assay: Antileishmanial activity against Leishmania amazonensis infected in CBA/J mouse assessed as reduction of foot-pad thickness at 24 mg/kg/day, sc administered 4 weeks after infection 5 dose in a week for 4 weeks measured after 12 weeks; format: functional, organism-based; outline: as §2
Mus musculus [11] = assay: Toxicity in CBA/J mouse assessed as change in neutrophils count at 24 mg/kg/day, sc administered 5 doses a week for 4 weeks (reference value: 19%); format: organism-based; set-up: route subcutaneous; settings: in vivo, 672 h; outline: as §1
Leishmania amazonensis [12] = assay: Antileishmanial activity against Leishmania amazonensis infected in CBA/J mouse assessed as reduction of parasite loads in popliteal lymph nodes at 24 mg/kg/day, sc administered 4 weeks after infection 5 dose in a week for 4 weeks measured after 12 weeks; format: functional, organism-based; settings: Popliteal lymph node; outline: as §3
Leishmania amazonensis [13] = assay: Antileishmanial activity against Leishmania amazonensis infected in CBA/J mouse assessed as reduction of foot-pad thickness at 100 mg/kg/day, sc administered 4 weeks after infection 5 dose in a week for 4 weeks measured after 12 weeks; format: functional, organism-based
Outline: (§4)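 Sc dosing started day 27 post-infection, 5 doses/week for 4 weeks. Controls got DMSO/PBS vehicle. Footpad swelling was followed to week 12 and recorded as infected-footpad thickness. Groups were seven mice, reported as mean with standard errors.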

Leishmania amazonensis [14] = assay: Antileishmanial activity against Leishmania amazonensis infected in CBA/J mouse assessed as reduction of parasite loads in spleen at 100 mg/kg/day, sc administered 4 weeks after infection 5 dose in a week for 4 weeks measured after 12 weeks; format: functional, organism-based
Outline: (§5)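 Mice were killed at week 12, 4 weeks after treatment ended. Popliteal lymph nodes and spleens were removed aseptically, weighed and homogenized in Schneider's medium + 10% fetal calf serum. Eight serial 1:10 dilutions were plated in triplicate and incubated at 26°C. Titer was the last dilution with ≥1 parasite by microscopy. Groups were seven mice.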

Leishmania amazonensis [15] = assay: Antileishmanial activity against Leishmania amazonensis infected in CBA/J mouse assessed as reduction of lesion size at 100 mg/kg/day, sc administered 4 weeks after infection 5 dose in a week for 4 weeks measured after 12 weeks; format: functional, organism-based; outline: as §4
Leishmania amazonensis [16] = assay: Antileishmanial activity against Leishmania amazonensis infected in CBA/J mouse assessed as reduction of parasite loads in popliteal lymph nodes at 100 mg/kg/day, sc administered 4 weeks after infection 5 dose in a week for 4 weeks measured after 12 weeks; format: functional, organism-based; settings: Popliteal lymph node; outline: as §5
Mus musculus [17] = assay: Toxicity in CBA/J mouse assessed as change in aspartate aminotransferase level at 22 mg/kg/day, sc administered 5 doses a week for 4 weeks (reference value: 51 +/- 6.8 U/ml); format: organism-based; set-up: route subcutaneous; settings: in vivo, 672 h
Leishmania amazonensis [18] = assay: Antileishmanial activity against Leishmania amazonensis infected in CBA/J mouse assessed as reduction of parasite loads in spleen at 22 mg/kg/day, sc administered 4 weeks after infection 5 dose in a week for 4 weeks measured after 12 weeks; format: functional, organism-based; outline: as §3
Mus musculus [19] = assay: Toxicity in CBA/J mouse assessed as change in lymphocytes count at 22 mg/kg/day, sc administered 5 doses a week for 4 weeks (reference value: 75%); format: organism-based; set-up: route subcutaneous; settings: in vivo, 672 h; outline: as §1
Mus musculus [20] = assay: Toxicity in CBA/J mouse assessed as change in neutrophils count at 22 mg/kg/day, sc administered 5 doses a week for 4 weeks (reference value: 19%); format: organism-based; set-up: route subcutaneous; settings: in vivo, 672 h; outline: as §1
Leishmania amazonensis [21] = assay: Antileishmanial activity against Leishmania amazonensis infected in CBA/J mouse assessed as reduction of foot-pad thickness at 22 mg/kg/day, sc administered 4 weeks after infection 5 dose in a week for 4 weeks measured after 12 weeks; format: functional, organism-based; outline: as §2
Mus musculus [22] = assay: Toxicity in CBA/J mouse assessed as change in monocytes count at 22 mg/kg/day, sc administered 5 doses a week for 4 weeks (reference value: 5%); format: organism-based; set-up: route subcutaneous; settings: in vivo, 672 h; outline: as §1
Leishmania amazonensis [23] = assay: Antileishmanial activity against Leishmania amazonensis infected in CBA/J mouse assessed as reduction of parasite loads in popliteal lymph nodes at 22 mg/kg/day, sc administered 4 weeks after infection 5 dose in a week for 4 weeks measured after 12 weeks; format: functional, organism-based; settings: Popliteal lymph node; outline: as §3
Mus musculus [24] = assay: Toxicity in CBA/J mouse assessed as change in body weight at 22 mg/kg/day, sc administered 5 doses a week for 4 weeks (reference value: 25 g); format: organism-based; set-up: route subcutaneous; settings: in vivo, 672 h
Mus musculus [25] = assay: Toxicity in CBA/J mouse assessed as change in alanine aminotransferase level at 22 mg/kg/day, sc administered 5 doses a week for 4 weeks (reference value: 52 +/- 6.2 U/ml); format: organism-based; set-up: route subcutaneous; settings: in vivo, 672 h
Mus musculus [26] = assay: Toxicity in CBA/J mouse assessed as change in white blood cell count at 22 mg/kg/day, sc administered 5 doses a week for 4 weeks (reference value: 14 x 10^3 ul); format: organism-based; set-up: route subcutaneous; settings: in vivo, 672 h; outline: as §1
Leishmania amazonensis [27] = assay: Antileishmanial activity against Leishmania amazonensis infected in CBA/J mouse assessed as increase of nitric oxide production in lymph node cells at 22 mg/kg/day, sc administered 4 weeks after infection 5 dose in a week for 4 weeks measured after 12 weeks; format: functional, organism-based

C(=C\c1sc(Nc2ccccc2)n[n+]1-c1ccccc1)/c1ccccc1.[Cl-]
Activity (Mus musculus [1]): 58 U/ml
Activity (Mus musculus [2]): 70%
Activity (Mus musculus [3]): 26 g
Activity (Leishmania amazonensis [4]): Active
Activity (Mus musculus [5]): 5%
Activity (Leishmania amazonensis [6]): inactive
Activity (Mus musculus [7]): 48 U/ml
Activity (Mus musculus [8]): 12 ×10³ /uL
Activity (Leishmania amazonensis [9]): Active
Activity (Leishmania amazonensis [10]): Active
Activity (Mus musculus [11]): 24%
Activity (Leishmania amazonensis [12]): Active

MEGLUMINE ANTIMONATE
Activity (Leishmania amazonensis [13]): Active
Activity (Leishmania amazonensis [14]): Active
Activity (Leishmania amazonensis [15]): inactive
Activity (Leishmania amazonensis [16]): Active

COc1ccc(/C=C/c2sc(Nc3ccccc3)n[n+]2-c2ccccc2)cc1.[Cl-]
Activity (Mus musculus [17]): 53 U/ml
Activity (Leishmania amazonensis [18]): Active
Activity (Mus musculus [19]): 69%
Activity (Mus musculus [20]): 25%
Activity (Leishmania amazonensis [4]): Active
Activity (Leishmania amazonensis [21]): Active
Activity (Mus musculus [22]): 5%
Activity (Leishmania amazonensis [23]): Active
Activity (Mus musculus [24]): 27 g
Activity (Mus musculus [25]): 57 U/ml
Activity (Mus musculus [26]): 12 ×10³ /uL
Activity (Leishmania amazonensis [27]): Active
